mIAP act: increases mouse intestinal alkaline phosphatase activity | muIAP, CDP-Star luminescence, 30 min; hits give high values; 1 = vehicle-only enzyme signal, 0 = enzyme-free wells | activation factor at 10 µM | actives 0.24% (n = 330,000);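 active = activation factor of at least 2 at 20 µM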
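System: Mouse IAP enzyme | Also added: CDP-Star substrate | Dosing: Compounds dispensed in DMSO | Schedule: 30 min enzyme-substrate-compound incubation at room temperature | Technique: Chemiluminescence readout | Control set: DMSO-only wells and no-enzyme negative control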
mIAP inh: blocks mouse intestinal alkaline phosphatase; actives 0.2% (n = 330,000); inhibition, % at 10 µM; purified mouse IAP, CDP-Star luminescence, 30 min;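 active = inhibition of at least 40% at 10 µM in the primary screen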
bIAP activator: intestinal alkaline phosphatase (bovine) activation. purified bovine IAP, CDP-star luminescence, 30 min; hits give high values; fold of DMSO-control signal, blank-subtracted. AID 1016. actives 0.17% (n = 200,000). activation factor at 20 µM;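 active = activation factor of 2 or more at 20 µM, a signal rise over negative controls twice the positive control's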
hIAP activ: human IAP activation; P09923; purified human IAP, CDP-Star luminescence, 30 min; hits give high values; 1 = vehicle-only enzyme, 0 = enzyme-free background; activation factor at 10 µM; actives 0.16% (n = 330,000);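 active = activation factor of the enzyme at least 2-fold when tested at 20 µM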
Target sequence (P09923 whole entry, looked up): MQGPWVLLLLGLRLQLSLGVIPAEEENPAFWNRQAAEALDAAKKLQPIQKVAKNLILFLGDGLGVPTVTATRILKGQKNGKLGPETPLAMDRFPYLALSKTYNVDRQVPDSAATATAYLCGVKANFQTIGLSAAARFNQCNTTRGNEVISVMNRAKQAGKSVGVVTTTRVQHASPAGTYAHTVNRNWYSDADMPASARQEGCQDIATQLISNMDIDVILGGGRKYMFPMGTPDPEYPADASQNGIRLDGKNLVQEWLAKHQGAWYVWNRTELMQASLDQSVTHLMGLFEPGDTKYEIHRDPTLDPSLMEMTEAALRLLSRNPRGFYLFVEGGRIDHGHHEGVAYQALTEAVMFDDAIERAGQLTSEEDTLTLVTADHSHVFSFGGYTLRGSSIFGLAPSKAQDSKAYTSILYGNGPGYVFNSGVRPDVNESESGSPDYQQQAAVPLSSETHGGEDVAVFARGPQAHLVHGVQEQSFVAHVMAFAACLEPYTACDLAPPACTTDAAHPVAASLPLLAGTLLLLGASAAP
hIAP block: human IAP inhibition; purified IAP, CDP-Star luminescence, 30 min; P09923; actives 0.12% (n = 330,000); inhibition, % at 10 µM;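 active = inhibition reaching a set limit with compound at 10 µM in the primary screen, cut at about 35% in these data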
bIAP inhibitor: blocks bovine intestinal alkaline phosphatase activity. 190,000 tested, under 10 active. purified bovine IAP, CDP-star luminescence, 30 min. inhibition, % at 20 µM;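 active = over 50% inhibition of intestinal alkaline phosphatase at 20 µM in the single-dose screen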
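Incubation: 30 min reaction at room temperature / Material: purified bovine intestinal alkaline phosphatase (IAP) enzyme / Input: enzyme at 1/65,000,000 dilution / Dosing: 20 µM single dose / Signal: CDP-star luminescence signal / Reagent: CDP-star chemiluminescent phosphatase substrate, 30 µM final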
hIAP act conf: human IAP activation confirmation; shares compounds with hIAP activ; purified IAP, CDP-Star luminescence, 30 min; hits give low values; activation (%Activity, negative = activation), % at 8.3 µM; actives 10% (n = 880); AID 434926;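 active = at least twofold enzyme activation in any of six single-dose repeats, which the averaged readout prints as negative percent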
mIAP inh confirm: mouse IAP inhibition confirmation | shares compounds with mIAP inh | purified mouse IAP, CDP-Star luminescence, 30 min | inhibition, % at 10 µM | actives 4.7% (n = 11,000);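 active = inhibition of at least 40% at 10 µM in either of the two replicates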
Numbers stand for hits; i = inactive; nt = no result shown. In the library only some 0.77% were active in any assay of this set; here they are far more common.

SMILES	mIAP act	mIAP inh	bIAP activator	hIAP activ	hIAP block	bIAP inhibitor	mIAP inh confirm	others
Cc1ccc(-c2nc(N3CCOCC3)s[n+]2-c2ccccc2)cc1	nt	nt	i	nt	nt	i	nt
COc1cc(/C=C/[N+](=O)[O-])ccc1O	i	46.1	i	i	i	i	nt
Cc1ccc(C(O)(C(=O)NNC(=O)CN2CCN(C)CC2)c2ccc(C)cc2)cc1	i	i	i	i	i	i	nt
CC(=O)c1cccc(OCC(=O)N2CCN(CC(=O)Nc3cccc(F)c3)CC2)c1	i	i	nt	i	i	nt	nt
CC/C(=N\NC(=O)c1ccccc1)c1c(O)n(C2CCCCC2)c(=O)[nH]c1=O	i	i	nt	i	i	nt	nt
N/C(=N\[N+](=O)[O-])N/N=C/c1ccc(O)cc1	i	i	i	i	i	i	nt
O=C1NC(=O)N(c2cccc(Cl)c2)C(=O)/C1=C\c1ccc(Sc2nc3ccccc3[nH]2)o1	i	46.2	i	i	i	i	49.8
Nc1nonc1C(=O)N/N=C/c1ccc([N+](=O)[O-])o1	i	55.3	i	i	i	i	72.4
C[CH2][Hg][S]c1ccccc1C(=O)O	i	i	nt	i	i	nt	nt
COC(=O)C1=C(c2cccc(C#N)c2)C[C@@H]2CC[C@H]1N2C(=O)N1CCCCC1	i	i	nt	i	i	nt	nt
COC(=O)C1=C(c2cccc(C#N)c2)C[C@@H]2CC[C@H]1N2C(=O)NC1CC1	i	i	nt	i	i	nt	nt
CN(C)c1nc(-c2ccccc2)[n+](C)s1	i	i	i	i	42.3	i	nt	hIAP act conf=i
O=C1NC(=O)N(c2ccccc2F)C(=O)/C1=C/c1ccc(Sc2nc3ccccc3[nH]2)o1	nt	nt	i	nt	nt	i	nt
N[C@@H](CCl)C(=O)O	i	i	nt	i	i	nt	nt
O=[N+]([O-])c1cc(S(=O)(=O)c2ccc(O)c([N+](=O)[O-])c2)ccc1O	i	62.7	i	i	i	i	52.9
COC(=O)C1=C(c2ccc(-c3ccccc3)c(F)c2)C[C@@H]2CC[C@H]1N2C(=O)NCCc1ccccc1	i	i	nt	i	i	nt	nt
NC(Cc1cc(O)c(O)cc1O)C(=O)O (stereo not given)	i	83.5	nt	i	i	nt	88.2
Cc1ccc(/C=C2/Sc3ccc(C(=O)N4CCC5(CC4)OCCO5)cc3NC2=O)cc1	i	i	nt	i	i	nt	nt
CC(C)Cc1nnc(NC(=O)CCC(=O)N2CCC3(CC2)OCCO3)s1	i	i	nt	2.33	i	nt	nt	hIAP act conf=i
CCOC(=O)c1c(-n2c(C)cc(C=C3C(=O)NC(=S)NC3=O)c2C)sc2c1CCCC2	i	51.4	i	i	i	nt	nt
O=C1NC(=O)N(Cc2ccccc2)C(=O)/C1=C/C=C/c1ccco1	i	57.4	nt	i	i	nt	66.4
COC(=O)C1=C(c2ccccc2OCc2ccccc2)C[C@@H]2CC[C@H]1N2C(=O)NCc1ccc([N+](=O)[O-])cc1	i	i	nt	i	i	nt	nt
CCOc1ccc2nc(N=Nc3c(O)[nH]c(=S)[nH]c3=O)sc2c1	i	43.5	i	i	i	i	nt
O=C1NC(=S)NC(=O)C1C/C=C/c1ccccc1	i	41.9	i	i	i	i	nt
Cc1cccc(C(O)(C(=O)NNC(=O)CN2CCN(C)CC2)c2cccc(C)c2)c1	i	i	2.3	i	i	i	nt
SMILES	mIAP act	mIAP inh	bIAP activator	hIAP activ	hIAP block	bIAP inhibitor	mIAP inh confirm	others
Cc1cccc(OCCn2cccc2/C=C2/C(=O)NC(=O)N(Cc3ccco3)C2=O)c1	i	40.4	nt	i	i	nt	56.8
Cc1noc(C)c1CC(=O)N1CCCC(N2CCN(c3ccccc3F)CC2)C1 (stereo not given)	i	i	nt	i	i	nt	nt
C[C@H](NC(=O)CCC(=O)N1C[C@H]2C[C@H](C1)c1cccc(=O)n1C2)c1ccccc1	i	i	nt	i	i	nt	nt
O=C/C=C/c1ccccc1	i	i	nt	i	i	nt	nt
Cc1ccc(CN2C3CCCC2CC(NC(=O)Nc2cccc(F)c2)C3)cc1 (stereo not given)	11.2	i	6.7	2.17	i	i	i	hIAP act conf=i
O=C1NC(=O)N(Cc2ccco2)C(=O)/C1=C\c1cccn1CCOc1ccc(Cl)cc1	i	48.6	i	i	i	i	50.4

Bioassay records deposited in PubChem BioAssay by Sanford-Burnham Center for Chemical Genomics.
